“And” between values parts separate entries of the source, which are not always exact repeats. Equal values may be shown once. Values belong to the compound of their own block, whether it stands above or below them.
Experiment: Apparent acid dissociation constant (pK) was determined
Type: ADME
Conditions: for pKa: read-out: pK
In short: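 Analogue bound to apo-aspartate aminotransferase (complex formed at pH 8.3) was titrated toward lower pH by adding 2 M acetate buffer, pH 5.4. Absorption spectra were followed for the shift of the bound-coenzyme band to 420 nm, and the pK was estimated from the pH dependence of that spectral change.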

pK: 8.05 | pKa: 4.15
SMILES: Cc1cnc(C)c(O)c1C=O

pK: 3.62 and 6.1 and 8.33
SMILES: Cc1ncc(COP(=O)(O)O)c(C=O)c1O [PYRIDOXAL PHOSPHATE ANHYDROUS]

The remaining lines, values behind:

SMILES: CCOP(=O)(Cc1cnc(C)c(O)c1CO)OCC
pK: 8.59 | pKa: 4.53

SMILES: CCOP(=O)(O)Cc1cnc(C)c(O)c1C=O
pK: 3.91 and 8.21

SMILES: CCOP(=O)(Cc1cnc(C)c(O)c1C=O)OCC
pK: 3.03 and 7

SMILES: Cc1ncc(CP(=O)(O)O)c(C=O)c1O
pK: 4.07 and 6.76 and 9.2

From ChEMBL document CHEMBL1122218, “Phosphonate analogues of pyridoxal phosphate with shortened side chains” (J Med Chem, 1983)
